Series [1] deals with Albumin (Homo sapiens, UniProt P02768). Nature of the series: Binding affinity to human serum albumin at 5 uM after 12 mins by HPLC-MS analysis relative to control. The note with it: isolated protein, 0.2 h. It is filed as ADME.
Series [2] addresses Cannabinoid receptor 2 (Homo sapiens) (UniProt P34972). Nature of the series: Displacement of [3H]WIN55212-2 from CB2 receptor (unknown origin) at 1 uM after 120 mins. (In general: Displacement assays read how much labelled ligand stays bound in the presence of the test substance.)
Series [3] concerns the target Mu-type opioid receptor (Homo sapiens) (UniProt P35372). Nature of the series: Displacement of [3H]DAMGO from mu opioid receptor (unknown origin) at 1 uM after 120 mins.
Series [4] concerns Mus musculus. As to the kind of experiment: Toxicity in CD-1 mouse at 3 mg/kg, ip and 30 mg/kg, po. It is filed as organism-based. The conditions noted are these: in vivo.
Series [5] addresses Adrenergic receptor alpha-2 (Homo sapiens) (UniProt P08913+P18825+P18089). As to the kind of experiment: Displacement of [3H]RX 821002 from alpha2-adrenergic receptor (unknown origin) at 1 uM after 60 mins.
In series [6] the test system is Mus musculus. Nature of the series: Antinociceptive activity in CD-1 mouse assessed as reduction of formalin-induced paw licking activity at 3 mg/kg, ip administered 15 mins prior to formalin-challenge measured after 5 mins in presence of 5-HT1A receptor antagonist WAY-100635. It counts as functional, organism-based. Details: dose 3 mg/kg.
Series [7] deals with Mus musculus. Nature of the series: Antinociceptive activity in CD-1 mouse assessed as reduction of formalin-induced paw licking activity at 30 mg/kg, po administered 30 mins prior to formalin-challenge measured after 15 to 30 mins. It is filed as functional, organism-based. Also noted: dose 30 mg/kg.
A short description of series [8]: Half life in mouse liver microsomes at 1 to 5 uM by HPLC-MS analysis. It is filed as ADME, Microsome. On the technique in general: Liver microsomes are a subcellular fraction often used to study metabolism.
Series [9] concerns Mus musculus. Nature of the series: Antinociceptive activity in CD-1 mouse assessed as reduction of formalin-induced paw licking activity at 30 mg/kg, po administered 30 mins prior to formalin-challenge measured after 5 mins. It is filed as functional, organism-based. Also noted: dose 30 mg/kg.
The species named for series [10] is Homo sapiens. As to the kind of experiment: Displacement of [125I]Tyr11-somatostatin-14 from somatostatin receptor (unknown origin) at 1 uM after 60 mins.
Series [11] has as its system Mus musculus. As to the kind of experiment: Antinociceptive activity in CD-1 mouse assessed as reduction of formalin-induced paw licking activity at 3 mg/kg, ip administered 15 mins prior to formalin-challenge measured after 15 to 30 mins. Details: dose 3 mg/kg. It is filed as functional, organism-based.
In series [12] the target is T1, 5-hydroxytryptamine receptor 1A (Rattus norvegicus, UniProt P19327).
T1 sequence (P19327 whole entry): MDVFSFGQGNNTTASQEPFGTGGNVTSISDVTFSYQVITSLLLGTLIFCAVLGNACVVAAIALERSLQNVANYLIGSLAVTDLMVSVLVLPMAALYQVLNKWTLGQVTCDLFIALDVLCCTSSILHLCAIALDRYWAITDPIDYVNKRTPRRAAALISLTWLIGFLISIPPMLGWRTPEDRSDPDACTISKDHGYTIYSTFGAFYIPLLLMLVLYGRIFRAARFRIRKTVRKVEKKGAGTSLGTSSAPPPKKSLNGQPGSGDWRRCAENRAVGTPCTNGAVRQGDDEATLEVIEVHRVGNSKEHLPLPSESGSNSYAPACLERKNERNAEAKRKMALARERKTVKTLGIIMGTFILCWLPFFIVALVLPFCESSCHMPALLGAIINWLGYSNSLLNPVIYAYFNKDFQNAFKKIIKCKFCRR
As to the kind of experiment: Displacement of [3H]-8-OH-DPAT from 5-HT1A receptor in Sprague-Dawley rat cerebral cortex after 15 mins. It is filed as tissue-based.

Series [13] can be described thus: Half life in human liver microsomes at 1 to 5 uM by HPLC-MS analysis. It is filed as ADME, Microsome. Summed up:
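Incubation mixtures pre-equilibrated at 37 °C with NADPH and MgCl2, then rat or human liver microsomes added to start the reaction. Aliquots were withdrawn and quenched at several time points, and percent parent remaining was measured by HPLC-MS and plotted against time. t1/2 was taken from the slope of peak area over time and used to calculate CLint.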

The species named for series [14] is Mus musculus. Nature of the series: Hypothermic activity in Swiss mouse assessed as change in rectal temperature after 60 mins. The note with it: 1 h, read-out: MED. It counts as functional.

The structures appear in SMILES notation. pKi: −log10 of the molar value. Active and inactive are the calls of the source.

Cannabinoid receptor 2 (Homo sapiens), sequence (P34972 whole entry): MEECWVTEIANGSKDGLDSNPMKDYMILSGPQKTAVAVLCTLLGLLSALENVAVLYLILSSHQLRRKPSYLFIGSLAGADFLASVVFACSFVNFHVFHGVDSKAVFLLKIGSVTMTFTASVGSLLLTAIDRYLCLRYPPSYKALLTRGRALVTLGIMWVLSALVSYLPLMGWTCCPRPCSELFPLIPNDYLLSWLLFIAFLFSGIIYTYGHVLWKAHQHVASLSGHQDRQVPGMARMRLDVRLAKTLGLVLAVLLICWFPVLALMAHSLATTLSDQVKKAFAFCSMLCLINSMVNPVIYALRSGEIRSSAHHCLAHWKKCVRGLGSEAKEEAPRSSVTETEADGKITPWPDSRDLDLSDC
Mu-type opioid receptor (Homo sapiens), sequence (P35372 whole entry): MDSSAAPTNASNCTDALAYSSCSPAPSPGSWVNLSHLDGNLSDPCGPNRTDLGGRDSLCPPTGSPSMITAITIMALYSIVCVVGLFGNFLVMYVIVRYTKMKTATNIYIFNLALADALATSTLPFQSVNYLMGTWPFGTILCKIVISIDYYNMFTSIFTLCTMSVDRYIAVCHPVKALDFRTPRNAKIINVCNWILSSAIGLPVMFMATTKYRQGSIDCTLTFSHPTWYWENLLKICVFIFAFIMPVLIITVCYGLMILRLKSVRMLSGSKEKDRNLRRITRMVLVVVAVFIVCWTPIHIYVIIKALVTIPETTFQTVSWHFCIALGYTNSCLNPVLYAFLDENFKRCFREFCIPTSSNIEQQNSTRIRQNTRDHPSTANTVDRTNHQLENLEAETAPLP
Albumin, sequence (P02768 whole entry): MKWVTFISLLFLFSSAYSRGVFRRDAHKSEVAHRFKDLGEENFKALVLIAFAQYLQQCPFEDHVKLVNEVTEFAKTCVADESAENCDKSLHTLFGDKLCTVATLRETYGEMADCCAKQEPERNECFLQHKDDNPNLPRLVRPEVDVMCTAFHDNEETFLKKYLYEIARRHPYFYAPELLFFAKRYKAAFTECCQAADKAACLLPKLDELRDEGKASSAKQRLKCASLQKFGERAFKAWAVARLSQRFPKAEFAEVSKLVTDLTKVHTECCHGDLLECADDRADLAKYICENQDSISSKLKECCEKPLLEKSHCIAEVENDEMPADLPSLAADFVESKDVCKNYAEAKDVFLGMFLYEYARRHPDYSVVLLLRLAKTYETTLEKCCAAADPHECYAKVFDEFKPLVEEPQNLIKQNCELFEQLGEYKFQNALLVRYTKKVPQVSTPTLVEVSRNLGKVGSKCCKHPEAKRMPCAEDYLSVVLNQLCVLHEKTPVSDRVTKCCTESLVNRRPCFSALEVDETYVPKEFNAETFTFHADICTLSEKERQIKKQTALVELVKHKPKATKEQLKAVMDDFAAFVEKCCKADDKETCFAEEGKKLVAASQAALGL

Regarding `CCOc1ccccc1OCCNCCCCN1C(=O)C2CCCN2C1=O.Cl` (centres undefined), the figures for the Activity in [1] and in series [4] were 25% and “Non-toxic”, respectively. Besides, the inhibition entry in [2], in [3], in series [5] and in series [10] was “inactive” in each case. Further, the outcome in [6] was inactive. Further, the result in series [7], in [9] and in series [11] was Active. In addition, the half-life – broadly, the time needed for the level to fall by half in the phase considered – at up to 5 µM is 0.492 h in series [8] and 2.98 h in series [13]. The pKi (in general, the Ki on a negative log10 scale, so that one unit is a factor of ten) in series [12] was 8.64. In addition, the minimal effective dose in series [14] was 0.875 mg/kg.
